Consider eight molecules from article PMC3070847 (Bioorganic & medicinal chemistry letters, 2011).

Where only a bound is given, the exact number is not on record here.

This test has as its target HIV-1 IN (Human immunodeficiency virus type 1 group M subtype B, UniProt P04585). Kind of test: Biochemical gel assay of HIV-1 IN. To be noted: IN IC50 3'-P, 3' processing function. An outline of the steps:
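Recombinant HIV-1 integrase was used as the enzyme in the biochemical evaluation.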

With `CCOCn1c(C(=O)c2cc(C)cc(C)c2)c(CC)c(=O)n(O)c1=O` [Compound 24], the IC50 (usually the midpoint of a concentration-inhibition curve) is > 111 µM.

Turning to `CCc1c(C(=O)c2ccccc2)n(COCCc2ccc(F)cc2)c(=O)n(O)c1=O` [Compound 21], the IC50 is > 111 µM.

For the molecule `CCOCn1c(C(=O)c2ccccc2)c(CC)c(=O)n(O)c1=O` [Compound 23], the IC50 is > 111 µM.

Consider `CCc1c(C(=O)c2cc(C)cc(C)c2)n(COCCc2ccc(F)cc2)c(=O)n(O)c1=O` [Compound 22], for which the IC50 was > 111 µM.

Take `CCc1c(C(=O)c2cc(C)cc(C)c2)n(COCc2ccccc2)c(=O)n(O)c1=O` [Compound 20]: the IC50 was > 111 µM.

`CCc1c(C(=O)c2cc(C)cc(C)c2)n(COCc2ccc(F)cc2)c(=O)n(O)c1=O` [Compound 19]: the IC50 was > 111 µM.

In the case of `CCc1c(C(=O)c2ccccc2)n(COCc2ccc(F)cc2)c(=O)n(O)c1=O` [Compound 18], the IC50 was > 111 µM.

For `CCc1c(C(=O)c2ccccc2)n(COCc2ccccc2)c(=O)n(O)c1=O` [Compound 17], the IC50 is > 111 µM.
